Data taken from ChEMBL document CHEMBL1124366, “Synthesis and biological properties of N63-carboxamides of teicoplanin antibiotics. Structure-activity relationships” (J Med Chem, 1989).
Converted amounts (≈) assume the structure as drawn.

How the values were obtained:
Pseudomonas aeruginosa = experiment: In vitro minimum inhibitory concentration against Pseudomonas aeruginosa ATCC 10145; assay type: functional
Staphylococcus aureus = experiment: In vitro minimum inhibitory concentration against Staphylococcus aureus Tour; assay type: functional
Streptococcus pneumoniae = experiment: In vitro minimum inhibitory concentration against Streptococcus pneumoniae UC41; assay type: functional
Streptococcus pyogenes [1] = experiment: Subcutaneously administration into mice infected with Streptococcus pyogenes C 203; assay type: functional; details: sc
Method in brief: (§1)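 Mice (five per treatment group, five groups) infected intraperitoneally with about 10⁵ cells of Strep. pyogenes C 203, about 100× the LD50. ED50 (mg/kg) was calculated from the percentage of mice surviving at each dose on day 7.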

Escherichia coli = experiment: In vitro minimum inhibitory concentration against Escherichia coli SKF 12140; assay type: functional
Streptococcus pyogenes [2] = experiment: In vitro minimum inhibitory concentration against Streptococcus pyogenes C 203; assay type: functional
Proteus vulgaris = experiment: In vitro minimum inhibitory concentration against Proteus vulgaris X 19 ATCC 881; assay type: functional
[3] = tested on: Ac2-L-Lys-D-Ala-D-Ala peptide; experiment: Association constant with Ac2-L-Lys-D-Ala-D-Ala
Method in brief: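 UV difference spectroscopy at 24 ± 2 °C in 4-cm unthermostated cells. Antibiotic was at 30 μM in 10% MeOH in sodium phosphate buffer, pH 9, and titrated with Ac2-L-Lys-D-Ala-D-Ala. ΔA was monitored at 294 nm. Ka was taken from the slope of a Scatchard plot.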

[4] = tested on: Staphylococcus epidermidis; experiment: In vitro minimum inhibitory concentration against Staphylococcus epidermis ATCC 12228; assay type: functional
[5] = tested on: Staphylococcus haemolyticus; experiment: In vitro minimum inhibitory concentration against Staphylococcus hemolyticus 602 cell line; assay type: functional; details: strain 602
Enterococcus faecalis = experiment: In vitro minimum inhibitory concentration against Streptococcus faecalis ATCC 7080; assay type: functional
Gram-negative bacteria = experiment: Minimum inhibitory concentration of compound against Gram negative bacteria
Streptococcus pyogenes [6] = experiment: In vivo effective dose given perorally to mice infected with Streptococcus pyogenes C 203; assay type: functional; details: po; method in brief: as §1

SMILES	MIC (Pseudomonas aeruginosa) [µg/mL]	MIC (Staphylococcus aureus) [µg/mL]	MIC (Streptococcus pneumoniae) [µg/mL]	ED50 (Streptococcus pyogenes [1]) [mg/kg]	MIC (Escherichia coli) [µg/mL]	MIC (Streptococcus pyogenes [2]) [µg/mL]	MIC (Proteus vulgaris) [µg/mL]	Ka [3] [M⁻¹]	MIC [4] [µg/mL]	MIC [5] [µg/mL]	MIC (Enterococcus faecalis) [µg/mL]	MIC (Gram-negative bacteria) [µg/mL]	ED50 (Streptococcus pyogenes [6]) [mg/kg]
NCCCNC(=O)[C@H]1NC(=O)[C@H]2NC(=O)[C@H](NC(=O)[C@@H]3NC(=O)[C@H]4NC(=O)[C@@H](Cc5ccc(c(Cl)c5)Oc5cc3cc(c5O)Oc3ccc(cc3Cl)[C@H]2O)NC(=O)[C@H](N)c2ccc(O)c(c2)Oc2cc(O)cc4c2)c2ccc(O)c(c2)-c2c(O)cc(O)cc21	32 (≈ 25.5 µM)	0.12 (≈ 0.0956 µM)	0.12 (≈ 0.0956 µM)	1.25	4 (≈ 3.19 µM)	0.06 (≈ 0.0478 µM)	32 (≈ 25.5 µM)	26000	0.06 (≈ 0.0478 µM)	0.12 (≈ 0.0956 µM)	0.12 (≈ 0.0956 µM)	–	–
CC(=O)N[C@@H]1[C@H](O[C@@H]2c3ccc(c(Cl)c3)Oc3cc4cc(c3O)Oc3ccc(cc3Cl)C[C@H]3NC(=O)[C@H](N)c5ccc(O)c(c5)Oc5cc(O)cc(c5)[C@H](NC3=O)C(=O)N[C@H]4C(=O)N[C@H]3C(=O)N[C@@H]2C(=O)N[C@H](C(=O)NCCN2CCOCC2)c2cc(O)cc(O[C@H]4O[C@H](CO)[C@@H](O)[C@@H](O)[C@@H]4O)c2-c2cc3ccc2O)O[C@@H](CO)[C@@H](O)[C@@H]1O	–	0.25 (≈ 0.149 µM)	0.5 (≈ 0.298 µM)	1.6	–	0.12 (≈ 0.0716 µM)	–	–	0.06 (≈ 0.0358 µM)	–	1 (≈ 0.596 µM)	> 128	–
N[C@H]1C(=O)N[C@@H]2Cc3ccc(c(Cl)c3)Oc3cc4cc(c3O)Oc3ccc(cc3Cl)[C@@H](O)[C@@H]3NC(=O)[C@H](NC(=O)[C@@H]4NC(=O)[C@@H](NC2=O)c2cc(O)cc(c2)Oc2cc1ccc2O)c1ccc(O)c(c1)-c1c(O)cc(O)cc1[C@@H](C(=O)O)NC3=O [TEICOPLANIN AGLYCON]	> 128	0.06 (≈ 0.05 µM)	0.12 (≈ 0.1 µM)	0.95	64 (≈ 53.4 µM)	0.12 (≈ 0.1 µM)	128 (≈ 107 µM)	30000	0.016 (≈ 0.0133 µM)	0.25 (≈ 0.209 µM)	0.12 (≈ 0.1 µM)	–	–
CNCCCNC(=O)[C@H]1NC(=O)[C@H]2NC(=O)[C@H](NC(=O)[C@@H]3NC(=O)[C@H]4NC(=O)[C@@H](Cc5ccc(c(Cl)c5)Oc5cc3cc(c5O[C@@H]3O[C@@H](CO)[C@@H](O)[C@H](O)[C@@H]3NC(=O)CCCCCCC(C)C)Oc3ccc(cc3Cl)[C@H]2O[C@@H]2O[C@@H](CO)[C@@H](O)[C@H](O)[C@@H]2NC(C)=O)NC(=O)[C@H](N)c2ccc(O)c(c2)Oc2cc(O)cc4c2)c2ccc(O)c(c2)-c2c(O[C@H]3O[C@H](CO)[C@@H](O)[C@@H](O)[C@@H]3O)cc(O)cc21	–	0.12 (≈ 0.0615 µM)	0.12 (≈ 0.0615 µM)	0.14	–	0.06 (≈ 0.0308 µM)	–	66000	0.06 (≈ 0.0308 µM)	0.12 (≈ 0.0615 µM)	0.12 (≈ 0.0615 µM)	–	112
N[C@H]1C(=O)N[C@@H]2Cc3ccc(c(Cl)c3)Oc3cc4cc(c3O)Oc3ccc(cc3Cl)[C@@H](O)[C@@H]3NC(=O)[C@H](NC(=O)[C@@H]4NC(=O)[C@@H](NC2=O)c2cc(O)cc(c2)Oc2cc1ccc2O)c1ccc(O)c(c1)-c1c(O)cc(O)cc1[C@@H](C(=O)NC(CCC(=O)O)C(=O)O)NC3=O (stereo not given in full)	> 128	0.12 (≈ 0.0904 µM)	0.12 (≈ 0.0904 µM)	5	> 128	0.12 (≈ 0.0904 µM)	> 128	82000	0.12 (≈ 0.0904 µM)	–	0.5 (≈ 0.376 µM)	–	–
CN(C)CCCCCCCNC(=O)[C@H]1NC(=O)[C@H]2NC(=O)[C@H](NC(=O)[C@@H]3NC(=O)[C@H]4NC(=O)[C@@H](Cc5ccc(c(Cl)c5)Oc5cc3cc(c5O)Oc3ccc(cc3Cl)[C@H]2O)NC(=O)[C@H](N)c2ccc(O)c(c2)Oc2cc(O)cc4c2)c2ccc(O)c(c2)-c2c(O)cc(O)cc21	128 (≈ 95.6 µM)	0.06 (≈ 0.0448 µM)	0.12 (≈ 0.0896 µM)	0.95	16 (≈ 11.9 µM)	0.06 (≈ 0.0448 µM)	128 (≈ 95.6 µM)	50000	0.06 (≈ 0.0448 µM)	0.12 (≈ 0.0896 µM)	0.12 (≈ 0.0896 µM)	–	–
CCCCN(CCCC)CCCNC(=O)[C@H]1NC(=O)[C@H]2NC(=O)[C@H](NC(=O)[C@@H]3NC(=O)[C@H]4NC(=O)[C@@H](Cc5ccc(c(Cl)c5)Oc5cc3cc(c5O)Oc3ccc(cc3Cl)[C@H]2O[C@@H]2O[C@@H](CO)[C@@H](O)[C@H](O)[C@@H]2NC(C)=O)NC(=O)[C@H](N)c2ccc(O)c(c2)Oc2cc(O)cc4c2)c2ccc(O)c(c2)-c2c(O[C@H]3O[C@H](CO)[C@@H](O)[C@@H](O)[C@@H]3O)cc(O)cc21	–	1 (≈ 0.577 µM)	0.5 (≈ 0.289 µM)	0.18	–	0.12 (≈ 0.0693 µM)	–	–	0.06 (≈ 0.0346 µM)	–	0.5 (≈ 0.289 µM)	> 128	–
CN(C)CCCNC(=O)[C@H]1NC(=O)[C@H]2NC(=O)[C@H](NC(=O)[C@@H]3NC(=O)[C@H]4NC(=O)[C@@H](Cc5ccc(c(Cl)c5)Oc5cc3cc(c5O)Oc3ccc(cc3Cl)[C@H]2O)NC(=O)[C@H](N)c2ccc(O)c(c2)Oc2cc(O)cc4c2)c2ccc(O)c(c2)-c2c(O)cc(O)cc21	32 (≈ 24.9 µM)	0.06 (≈ 0.0468 µM)	0.12 (≈ 0.0935 µM)	0.31	8 (≈ 6.23 µM)	0.06 (≈ 0.0468 µM)	16 (≈ 12.5 µM)	55000	0.016 (≈ 0.0125 µM)	–	0.12 (≈ 0.0935 µM)	–	–
CC(=O)N[C@@H]1[C@H](O[C@@H]2c3ccc(c(Cl)c3)Oc3cc4cc(c3O)Oc3ccc(cc3Cl)C[C@H]3NC(=O)[C@H](N)c5ccc(O)c(c5)Oc5cc(O)cc(c5)[C@H](NC3=O)C(=O)N[C@H]4C(=O)N[C@H]3C(=O)N[C@@H]2C(=O)N[C@H](C(=O)NCCCN(C)C)c2cc(O)cc(O[C@H]4O[C@H](CO)[C@@H](O)[C@@H](O)[C@@H]4O)c2-c2cc3ccc2O)O[C@@H](CO)[C@@H](O)[C@@H]1O	–	0.5 (≈ 0.303 µM)	0.5 (≈ 0.303 µM)	0.81	–	0.12 (≈ 0.0728 µM)	–	–	0.12 (≈ 0.0728 µM)	–	1 (≈ 0.607 µM)	> 128	–
CCOC(=O)CNC(=O)[C@H]1NC(=O)[C@H]2NC(=O)[C@H](NC(=O)[C@@H]3NC(=O)[C@H]4NC(=O)[C@@H](Cc5ccc(c(Cl)c5)Oc5cc3cc(c5O[C@@H]3O[C@@H](CO)[C@@H](O)[C@H](O)[C@@H]3NC(=O)CCCCCCC(C)C)Oc3ccc(cc3Cl)[C@H]2O[C@@H]2O[C@@H](CO)[C@@H](O)[C@H](O)[C@@H]2NC(C)=O)NC(=O)[C@H](N)c2ccc(O)c(c2)Oc2cc(O)cc4c2)c2ccc(O)c(c2)-c2c(O[C@H]3O[C@H](CO)[C@@H](O)[C@@H](O)[C@@H]3O)cc(O)cc21	–	0.25 (≈ 0.127 µM)	0.06 (≈ 0.0305 µM)	0.1	–	0.06 (≈ 0.0305 µM)	–	120000	0.12 (≈ 0.0611 µM)	–	0.12 (≈ 0.0611 µM)	–	> 300
CC(=O)N[C@@H]1[C@H](O[C@@H]2c3ccc(c(Cl)c3)Oc3cc4cc(c3O)Oc3ccc(cc3Cl)C[C@H]3NC(=O)[C@H](N)c5ccc(O)c(c5)Oc5cc(O)cc(c5)[C@H](NC3=O)C(=O)N[C@H]4C(=O)N[C@H]3C(=O)N[C@@H]2C(=O)N[C@H](C(=O)NCCN2CCCC2)c2cc(O)cc(O[C@H]4O[C@H](CO)[C@@H](O)[C@@H](O)[C@@H]4O)c2-c2cc3ccc2O)O[C@@H](CO)[C@@H](O)[C@@H]1O	–	0.25 (≈ 0.151 µM)	0.5 (≈ 0.301 µM)	0.41	–	0.12 (≈ 0.0723 µM)	–	–	0.25 (≈ 0.151 µM)	–	0.5 (≈ 0.301 µM)	> 128	–
CCN(CC)CCCNC(=O)[C@H]1NC(=O)[C@H]2NC(=O)[C@H](NC(=O)[C@@H]3NC(=O)[C@H]4NC(=O)[C@@H](Cc5ccc(c(Cl)c5)Oc5cc3cc(c5O)Oc3ccc(cc3Cl)[C@H]2O[C@@H]2O[C@@H](CO)[C@@H](O)[C@H](O)[C@@H]2NC(C)=O)NC(=O)[C@H](N)c2ccc(O)c(c2)Oc2cc(O)cc4c2)c2ccc(O)c(c2)-c2c(O[C@H]3O[C@H](CO)[C@@H](O)[C@@H](O)[C@@H]3O)cc(O)cc21	–	0.25 (≈ 0.149 µM)	0.5 (≈ 0.298 µM)	0.3	–	0.12 (≈ 0.0716 µM)	–	–	0.06 (≈ 0.0358 µM)	–	0.5 (≈ 0.298 µM)	> 128	–
